Values after ≈ are worked out from the molar mass of the structure shown.
What was measured:
Type in all cases: functional
Staphylococcus warneri = experiment: Antibacterial activity against Methicillin-resistant Staphylococcus warneri MB74 after 24 hrs by microdilution assay; settings: MB74, 24 h
Procedure, shortened: (§1)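 Broth microdilution MIC, run as in an earlier cited report. Strains are clinical isolates identified by standard methods and MALDI-TOF; E. faecalis MB19 and MB51 are Ligurian seawater isolates. Highest concentration tested was 128 μg/mL. MICs are given in μg/mL and μM, with oxacillin and vancomycin as reference antibiotics.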

[1] = test system: Staphylococcus lugdunensis; experiment: Antibacterial activity against Staphylococcus lugdunensis MB96 after 24 hrs by microdilution assay; settings: MB96, 24 h
Procedure, shortened: (§2)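 Broth microdilution MIC against clinical or seawater-isolated strains (identified by standard procedures and MALDI-TOF), with compound solutions and testing as in earlier work. MIC reported in μg/mL and μM.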

Staphylococcus hominis = experiment: Antibacterial activity against Methicillin-resistant Staphylococcus hominis MB124 after 24 hrs by microdilution assay; settings: MB124, 24 h; procedure, shortened: as §1
Staphylococcus simulans = experiment: Antibacterial activity against Staphylococcus simulans MB94 after 24 hrs by microdilution assay; settings: MB94, 24 h; procedure, shortened: as §2
Staphylococcus aureus [2] = experiment: Antibacterial activity against Methicillin-resistant Staphylococcus aureus MB188 after 24 hrs by microdilution assay; settings: MB188, 24 h; procedure, shortened: as §1
[3] = test system: Staphylococcus saprophyticus; experiment: Antibacterial activity against Staphylococcus saprophyticus MB41 after 24 hrs by microdilution assay; settings: MB41, 24 h; procedure, shortened: as §2
Staphylococcus aureus [4] = experiment: Antibacterial activity against Methicillin-resistant Staphylococcus aureus MB18 after 24 hrs by microdilution assay; settings: MB18, 24 h; procedure, shortened: as §1
[5] = test system: Staphylococcus epidermidis; experiment: Antibacterial activity against Methicillin-resistant Staphylococcus epidermidis MB165 after 24 hrs by microdilution assay; settings: MB165, 24 h; procedure, shortened: as §1
Staphylococcus capitis = experiment: Antibacterial activity against Methicillin-resistant Staphylococcus capitis MB71 after 24 hrs by microdilution assay; settings: MB71, 24 h; procedure, shortened: as §1
[6] = test system: Staphylococcus haemolyticus; experiment: Antibacterial activity against Methicillin-resistant Staphylococcus haemolyticus MB115 after 24 hrs by microdilution assay; settings: MB115, 24 h; procedure, shortened: as §1
[7] = test system: Staphylococcus epidermidis; experiment: Antibacterial activity against Methicillin-resistant Staphylococcus epidermidis MB169 after 24 hrs by microdilution assay; settings: MB169, 24 h; procedure, shortened: as §1
Enterococcus faecalis [8] = experiment: Antibacterial activity against Vancomycin resistant Enterococcus faecalis MB1 after 24 hrs by microdilution assay; settings: MB1, 24 h; procedure, shortened: as §1
Enterococcus faecalis [9] = experiment: Antibacterial activity against Vancomycin resistant Enterococcus faecalis MB19 after 24 hrs by microdilution assay; settings: MB19, 24 h; procedure, shortened: as §1
Enterococcus durans = experiment: Antibacterial activity against Enterococcus durans MB113 after 24 hrs by microdilution assay; settings: MB113, 24 h; procedure, shortened: as §2
Enterococcus faecalis [10] = experiment: Antibacterial activity against Enterococcus faecalis MB76 after 24 hrs by microdilution assay; settings: MB76, 24 h; procedure, shortened: as §1
Enterococcus faecalis [11] = experiment: Antibacterial activity against Vancomycin resistant Enterococcus faecalis MB51 after 24 hrs by microdilution assay; settings: MB51, 24 h; procedure, shortened: as §1
[12] = test system: Enterococcus casseliflavus; experiment: Antibacterial activity against Vancomycin resistant Enterococcus casseliflavus MB159 after 24 hrs by microdilution assay; settings: MB159, 24 h; procedure, shortened: as §1
Enterococcus faecium [13] = experiment: Antibacterial activity against Enterococcus faecium MB152 after 24 hrs by microdilution assay; settings: MB152, 24 h; procedure, shortened: as §2
Enterococcus faecium [14] = experiment: Antibacterial activity against Enterococcus faecium MB3 after 24 hrs by microdilution assay; settings: MB3, 24 h; procedure, shortened: as §2
Enterococcus faecium [15] = experiment: Antibacterial activity against Enterococcus faecium MB2 after 24 hrs by microdilution assay; settings: MB2, 24 h; procedure, shortened: as §2
Enterococcus avium = experiment: Antibacterial activity against Enterococcus avium MB119 after 24 hrs by microdilution assay; settings: MB119, 24 h; procedure, shortened: as §2
Enterococcus gallinarum = experiment: Antibacterial activity against Vancomycin resistant Enterococcus gallinarum MB111 after 24 hrs by microdilution assay; settings: MB111, 24 h; procedure, shortened: as §1

## Cc1onc(-c2ccccc2)c1C(=O)N[C@@H]1C(=O)N2[C@@H]1SC(C)(C)[C@@H]2C(=O)O [OXACILLIN]
Staphylococcus warneri
  MIC: 319 µM
[1]
  MIC: 1.25 µM
Staphylococcus hominis
  MIC: 39.9 µM
Staphylococcus simulans
  MIC: 0.62 µM
Staphylococcus aureus [2]
  MIC: 1280 µM
[3]
  MIC: 2.49 µM
Staphylococcus aureus [4]
  MIC: 638 µM
[5]
  MIC: 638 µM
Staphylococcus capitis
  MIC: 638 µM (≈ 256 µg/mL)
[6]
  MIC: 39.9 µM
[7]
  MIC: 638 µM

## COC1O[C@H]2C[C@@](C)(O)[C@H](CC/C(C)=C/CC3OC(=O)C=C3C)[C@@]3(C)CCC[C@]1(C)[C@H]23 (stereo partly specified)
Staphylococcus warneri
  MIC: 148 µM
Enterococcus faecalis [8]
  MIC: 296 µM (≈ 128 µg/mL)
[1]
  MIC: 296 µM
Staphylococcus hominis
  MIC: 148 µM
Staphylococcus simulans
  MIC: 296 µM
Staphylococcus aureus [2]
  MIC: 296 µM
Enterococcus faecalis [9]
  MIC: 148 µM (≈ 64 µg/mL)
[3]
  MIC: 296 µM
Enterococcus durans
  MIC: 296 µM
Staphylococcus aureus [4]
  MIC: 296 µM
Enterococcus faecalis [10]
  MIC: 296 µM (≈ 128 µg/mL)
[5]
  MIC: 148 µM
Enterococcus faecalis [11]
  MIC: 296 µM (≈ 128 µg/mL)
[12]
  MIC: 148 µM (≈ 64 µg/mL)
Staphylococcus capitis
  MIC: 74.1 µM (≈ 32.1 µg/mL)
Enterococcus faecium [13]
  MIC: 148 µM (≈ 64 µg/mL)
Enterococcus faecium [14]
  MIC: 296 µM (≈ 128 µg/mL)
Enterococcus faecium [15]
  MIC: 296 µM (≈ 128 µg/mL)
[6]
  MIC: 296 µM
Enterococcus avium
  MIC: 296 µM (≈ 128 µg/mL)
[7]
  MIC: 148 µM
Enterococcus gallinarum
  MIC: 296 µM (≈ 128 µg/mL)

## COC(=O)[C@]1(C)CCC[C@@]2(C)[C@H]1CC[C@@](C)(O)[C@@H]2CC/C(C)=C/C[C@H]1OC(=O)C=C1C
Staphylococcus warneri
  MIC: 148 µM
Enterococcus faecalis [8]
  MIC: 74.1 µM (≈ 32.1 µg/mL)
[1]
  MIC: 296 µM
Staphylococcus hominis
  MIC: 296 µM
Staphylococcus simulans
  MIC: > 128 µg/mL
Staphylococcus aureus [2]
  MIC: 296 µM
Enterococcus faecalis [9]
  MIC: 148 µM (≈ 64 µg/mL)
[3]
  MIC: 296 µM
Enterococcus durans
  MIC: 296 µM
Staphylococcus aureus [4]
  MIC: > 128 µg/mL
Enterococcus faecalis [10]
  MIC: 148 µM (≈ 64 µg/mL)
[5]
  MIC: 296 µM
Enterococcus faecalis [11]
  MIC: 296 µM (≈ 128 µg/mL)
[12]
  MIC: 296 µM (≈ 128 µg/mL)
Staphylococcus capitis
  MIC: 148 µM (≈ 64 µg/mL)
Enterococcus faecium [13]
  MIC: 296 µM (≈ 128 µg/mL)
Enterococcus faecium [14]
  MIC: 148 µM (≈ 64 µg/mL)
Enterococcus faecium [15]
  MIC: 296 µM (≈ 128 µg/mL)
[6]
  MIC: 296 µM
Enterococcus avium
  MIC: 296 µM (≈ 128 µg/mL)
[7]
  MIC: > 128 µg/mL
Enterococcus gallinarum
  MIC: 148 µM (≈ 64 µg/mL)

## COC(=O)[C@]1(C)CCC[C@@]2(C)[C@H]1CC[C@@](C)(O)[C@@H]2CC/C(C)=C/[C@H](O)[C@H]1OC(=O)C=C1C
Staphylococcus warneri
  MIC: 143 µM
Enterococcus faecalis [8]
  MIC: 143 µM (≈ 64.1 µg/mL)
[1]
  MIC: 286 µM
Staphylococcus hominis
  MIC: 286 µM
Staphylococcus simulans
  MIC: > 128 µg/mL
Staphylococcus aureus [2]
  MIC: > 128 µg/mL
Enterococcus faecalis [9]
  MIC: 143 µM (≈ 64.1 µg/mL)
[3]
  MIC: 286 µM
Enterococcus durans
  MIC: 286 µM
Staphylococcus aureus [4]
  MIC: 286 µM
Enterococcus faecalis [10]
  MIC: 143 µM (≈ 64.1 µg/mL)
[5]
  MIC: > 128 µg/mL
Enterococcus faecalis [11]
  MIC: 286 µM (≈ 128 µg/mL)
[12]
  MIC: 143 µM (≈ 64.1 µg/mL)
Staphylococcus capitis
  MIC: 286 µM (≈ 128 µg/mL)
Enterococcus faecium [13]
  MIC: 286 µM (≈ 128 µg/mL)
Enterococcus faecium [14]
  MIC: 143 µM (≈ 64.1 µg/mL)
Enterococcus faecium [15]
  MIC: 286 µM (≈ 128 µg/mL)
[6]
  MIC: > 128 µg/mL
Enterococcus avium
  MIC: 286 µM (≈ 128 µg/mL)
[7]
  MIC: 286 µM
Enterococcus gallinarum
  MIC: 143 µM (≈ 64.1 µg/mL)

## COC1O[C@H]2C[C@@](C)(O)[C@H](CC/C(C)=C/[C@H](O)[C@H]3OC(=O)C=C3C)[C@@]3(C)CCC[C@]1(C)[C@H]23 (stereo partly specified)
Staphylococcus warneri
  MIC: > 128 µg/mL
Enterococcus faecalis [8]
  MIC: 143 µM (≈ 64.1 µg/mL)
[1]
  MIC: > 128 µg/mL
Staphylococcus hominis
  MIC: 286 µM
Staphylococcus simulans
  MIC: > 128 µg/mL
Staphylococcus aureus [2]
  MIC: > 128 µg/mL
Enterococcus faecalis [9]
  MIC: 286 µM (≈ 128 µg/mL)
[3]
  MIC: 286 µM
Enterococcus durans
  MIC: > 128 µg/mL
Staphylococcus aureus [4]
  MIC: 286 µM
Enterococcus faecalis [10]
  MIC: 143 µM (≈ 64.1 µg/mL)
[5]
  MIC: > 128 µg/mL
Enterococcus faecalis [11]
  MIC: 143 µM (≈ 64.1 µg/mL)
[12]
  MIC: 286 µM (≈ 128 µg/mL)
Staphylococcus capitis
  MIC: 286 µM (≈ 128 µg/mL)
Enterococcus faecium [13]
  MIC: 286 µM (≈ 128 µg/mL)
Enterococcus faecium [14]
  MIC: 143 µM (≈ 64.1 µg/mL)
Enterococcus faecium [15]
  MIC: 286 µM (≈ 128 µg/mL)
[6]
  MIC: > 128 µg/mL
Enterococcus avium
  MIC: 143 µM (≈ 64.1 µg/mL)
[7]
  MIC: 286 µM
Enterococcus gallinarum
  MIC: 143 µM (≈ 64.1 µg/mL)

## CC1=CC(=O)O[C@@H]1[C@@H](O)/C=C(\C)CC[C@@H]1[C@@]2(C)CCC[C@@]3(C)C(=O)O[C@@H](C[C@@]1(C)O)[C@H]23
Staphylococcus warneri
  MIC: 296 µM
Enterococcus faecalis [8]
  MIC: 148 µM (≈ 64 µg/mL)
[1]
  MIC: > 128 µg/mL
Staphylococcus hominis
  MIC: > 128 µg/mL
Staphylococcus simulans
  MIC: > 128 µg/mL
Staphylococcus aureus [2]
  MIC: > 128 µg/mL
Enterococcus faecalis [9]
  MIC: 296 µM (≈ 128 µg/mL)
[3]
  MIC: > 128 µg/mL
Enterococcus durans
  MIC: 286 µM
Staphylococcus aureus [4]
  MIC: 296 µM
Enterococcus faecalis [10]
  MIC: 296 µM (≈ 128 µg/mL)
[5]
  MIC: 296 µM
Enterococcus faecalis [11]
  MIC: 296 µM (≈ 128 µg/mL)
[12]
  MIC: 296 µM (≈ 128 µg/mL)
Staphylococcus capitis
  MIC: 296 µM (≈ 128 µg/mL)
Enterococcus faecium [13]
  MIC: 148 µM (≈ 64 µg/mL)
Enterococcus faecium [14]
  MIC: 296 µM (≈ 128 µg/mL)
Enterococcus faecium [15]
  MIC: 296 µM (≈ 128 µg/mL)
[6]
  MIC: 296 µM
Enterococcus avium
  MIC: 148 µM (≈ 64 µg/mL)
[7]
  MIC: > 128 µg/mL
Enterococcus gallinarum
  MIC: 148 µM (≈ 64 µg/mL)

Source: ChEMBL document CHEMBL4610084, “Antibacterial and ATP Synthesis Modulating Compounds from Salvia tingitana” (2020)
